Experimental data from ChEMBL document CHEMBL1152649, “Synthesis, cytotoxicity and human telomerase inhibition activities of a series of 1,2-heteroannelated anthraquinones and anthra[1,2-d]imidazole-6,11-dione homologues” (2009).

Experiments:
[1] = test system: MDA-MB-435; assay: Antiproliferative activity against human MDA-MB-435 cells assessed as cell growth at 10 uM; format: functional; details: read-out: Activity
Method in brief: (§1)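 NCI 60 cell line panel, single-dose screen (10^-5 M) run by the developmental therapeutics program protocol. Results are given as growth percent of treated cells relative to untreated control cells for each line.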

[2] = test system: SNB-75; assay: Antiproliferative activity against human SNB75 cells assessed as cell growth at 10 uM; format: functional; details: read-out: Activity
Method in brief: (§2)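 NCI 60 cell line panel, single dose (10^-5 M), run per the Developmental Therapeutics Program protocol (one dose mean graph). Each result is the growth percentage of treated cells relative to untreated control cells.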

[3] = test system: A498; assay: Antiproliferative activity against human A498 cells assessed as cell growth at 10 uM; format: functional; details: read-out: Activity; method in brief: as §1
[4] = test system: OVCAR-5; assay: Antiproliferative activity against human OVCAR5 cells assessed as cell growth at 10 uM; format: functional; details: read-out: Activity; method in brief: as §1
[5] = test system: U-251; assay: Antiproliferative activity against human U251 cells assessed as cell growth at 10 uM; format: functional; details: read-out: Activity; method in brief: as §2
[6] = test system: T47D; assay: Antiproliferative activity against human T47D cells assessed as cell growth at 10 uM; format: functional; details: read-out: Activity; method in brief: as §2
[7] = Cytotoxicity against human H1299 cells at 10 uM after 48 hrs by MTT assay; format: functional; details: NCI-H1299, 48 h
Method in brief: (§3)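 H1299 non-small cell lung cancer cells were grown in RPMI 1640 with 10% FBS, penicillin and streptomycin at 37 °C under 5% CO2. About 2 × 10³ cells per well were seeded and left 24 h. Compounds were dissolved fresh in DMSO, diluted into complete medium and applied for 48 h. MTT was then added for 4 h at 37 °C, followed by lysis buffer (20% SDS, 50% DMF) for 16 h, and absorbance was read at 550 nm.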

[8] = test system: 786-0; assay: Antiproliferative activity against human 786-0 cells assessed as cell growth at 10 uM; format: functional; details: read-out: Activity; method in brief: as §1
[9] = test system: HCT-116; assay: Antiproliferative activity against human HCT116 cells assessed as cell growth at 10 uM; format: functional; details: read-out: Activity; method in brief: as §1
[10] = test system: HOP-62; assay: Antiproliferative activity against human HOP62 cells assessed as cell growth at 10 uM; format: functional; details: read-out: Activity; method in brief: as §1
[11] = test system: SK-MEL-28; assay: Antiproliferative activity against human SK-MEL-28 cells assessed as cell growth at 10 uM; format: functional; details: read-out: Activity; method in brief: as §1
[12] = test system: CCRF-CEM; assay: Antiproliferative activity against human CCRF-CEM cells assessed as cell growth at 10 uM; format: functional; details: read-out: Activity; method in brief: as §1
[13] = test system: SF-539; assay: Antiproliferative activity against human SF539 cells assessed as cell growth at 10 uM; format: functional; details: read-out: Activity; method in brief: as §1
[14] = test system: M14; assay: Antiproliferative activity against human M14 cells assessed as cell growth at 10 uM; format: functional; details: read-out: Activity; method in brief: as §1
[15] = target: Telomerase reverse transcriptase (Homo sapiens) (UniProt O14746); assay: Inhibition of TERT in human H1299 cells assessed as residual transcriptional activity at 1 uM after 24 hrs by SEAP reporter gene assay; values are per cent of control
Telomerase reverse transcriptase (Homo sapiens), sequence (O14746 whole entry): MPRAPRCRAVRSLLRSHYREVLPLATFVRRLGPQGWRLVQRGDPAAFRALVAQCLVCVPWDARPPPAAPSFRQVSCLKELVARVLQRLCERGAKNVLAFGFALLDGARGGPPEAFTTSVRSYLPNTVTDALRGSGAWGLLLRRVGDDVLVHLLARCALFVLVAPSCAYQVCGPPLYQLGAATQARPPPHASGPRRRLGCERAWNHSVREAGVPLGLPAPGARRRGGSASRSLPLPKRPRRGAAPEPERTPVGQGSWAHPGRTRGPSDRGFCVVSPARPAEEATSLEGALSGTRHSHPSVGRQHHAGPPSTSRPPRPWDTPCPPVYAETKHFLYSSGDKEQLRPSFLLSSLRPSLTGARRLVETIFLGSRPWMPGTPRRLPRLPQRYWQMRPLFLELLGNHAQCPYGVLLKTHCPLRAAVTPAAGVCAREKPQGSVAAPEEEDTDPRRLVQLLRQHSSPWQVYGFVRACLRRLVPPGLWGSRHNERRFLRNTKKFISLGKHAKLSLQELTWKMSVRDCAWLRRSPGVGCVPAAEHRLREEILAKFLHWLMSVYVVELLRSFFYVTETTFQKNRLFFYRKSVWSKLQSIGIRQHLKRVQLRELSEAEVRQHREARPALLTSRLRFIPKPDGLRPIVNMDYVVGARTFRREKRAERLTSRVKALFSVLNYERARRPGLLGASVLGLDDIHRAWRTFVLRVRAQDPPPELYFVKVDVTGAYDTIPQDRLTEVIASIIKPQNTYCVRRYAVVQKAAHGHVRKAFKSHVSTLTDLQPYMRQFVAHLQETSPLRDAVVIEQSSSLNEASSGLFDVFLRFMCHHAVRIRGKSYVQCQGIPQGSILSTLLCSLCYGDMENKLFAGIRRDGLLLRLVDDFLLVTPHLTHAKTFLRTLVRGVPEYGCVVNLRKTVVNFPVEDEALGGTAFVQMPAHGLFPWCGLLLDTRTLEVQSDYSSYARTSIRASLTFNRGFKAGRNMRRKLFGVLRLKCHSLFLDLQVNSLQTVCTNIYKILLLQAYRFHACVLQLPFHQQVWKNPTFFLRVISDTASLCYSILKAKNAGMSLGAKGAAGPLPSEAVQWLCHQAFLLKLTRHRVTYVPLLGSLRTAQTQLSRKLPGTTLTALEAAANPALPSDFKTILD

[16] = test system: SW-620; assay: Antiproliferative activity against human SW620 cells assessed as cell growth at 10 uM; format: functional; details: read-out: Activity; method in brief: as §2
[17] = Cytotoxicity against human H1299 cells at 1 uM after 48 hrs by MTT assay; format: functional; details: NCI-H1299, 48 h; method in brief: as §3
[18] = test system: SK-OV-3; assay: Antiproliferative activity against human SKOV3 cells assessed as cell growth at 10 uM; format: functional; details: read-out: Activity; method in brief: as §1
[19] = test system: SK-MEL-5; assay: Antiproliferative activity against human SK-MEL-5 cells assessed as cell growth at 10 uM; format: functional; details: read-out: Activity; method in brief: as §1
[20] = test system: UACC-257; assay: Antiproliferative activity against human UACC257 cells assessed as cell growth at 10 uM; format: functional; details: read-out: Activity; method in brief: as §2
[21] = test system: EKVX; assay: Antiproliferative activity against human EKVX cells assessed as cell growth at 10 uM; format: functional; details: read-out: Activity; method in brief: as §1
[22] = test system: SN12C; assay: Antiproliferative activity against human SN12C cells assessed as cell growth at 10 uM; format: functional; details: read-out: Activity; method in brief: as §1
[23] = test system: UACC-62; assay: Antiproliferative activity against human UACC62 cells assessed as cell growth at 10 uM; format: functional; details: read-out: Activity; method in brief: as §2
[24] = test system: SNB-19; assay: Antiproliferative activity against human SNB19 cells assessed as cell growth at 10 uM; format: functional; details: read-out: Activity; method in brief: as §1
[25] = Antiproliferative activity against human Hs 578T cells assessed as cell growth at 10 uM; format: functional; details: read-out: Activity; method in brief: as §1
[26] = test system: SF-268; assay: Antiproliferative activity against human SF268 cells assessed as cell growth at 10 uM; format: functional; details: read-out: Activity; method in brief: as §1
[27] = test system: SF-295; assay: Antiproliferative activity against human SF295 cells assessed as cell growth at 10 uM; format: functional; details: read-out: Activity; method in brief: as §1
[28] = test system: Malme-3M; assay: Antiproliferative activity against human MALME-3M cells assessed as cell growth at 10 uM; format: functional; details: read-out: Activity; method in brief: as §1
[29] = test system: COLO 205; assay: Antiproliferative activity against human COLO205 cells assessed as cell growth at 10 uM; format: functional; details: read-out: Activity; method in brief: as §1
[30] = test system: K562; assay: Antiproliferative activity against human K562 cells assessed as cell growth at 10 uM; format: functional; details: read-out: Activity; method in brief: as §1
[31] = test system: NCI-H23; assay: Antiproliferative activity against human NCI-H23 cells assessed as cell growth at 10 uM; format: functional; details: read-out: Activity; method in brief: as §1
[32] = test system: NCI/ADR-RES; assay: Antiproliferative activity against human NCI/ADR-RES cells assessed as cell growth at 10 uM; format: functional; details: read-out: Activity; method in brief: as §1
[33] = test system: HCT-15; assay: Antiproliferative activity against human HCT15 cells assessed as cell growth at 10 uM; format: functional; details: read-out: Activity; method in brief: as §1
[34] = test system: HL-60(TB); assay: Antiproliferative activity against human HL-60(TB) cells assessed as cell growth at 10 uM; format: functional; details: read-out: Activity
Method in brief: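 NCI Developmental Therapeutics Program 60-cell-line one-dose screen at 10^-5 M. Readout is growth percentage of treated cells relative to untreated control cells.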

[35] = Cytotoxicity against human H1299 cells at 100 uM after 48 hrs by MTT assay; format: functional; details: NCI-H1299, 48 h; method in brief: as §3
[36] = test system: SR; assay: Antiproliferative activity against human SR cells assessed as cell growth at 10 uM; format: functional; details: read-out: Activity; method in brief: as §2
[37] = test system: DU-145; assay: Antiproliferative activity against human DU145 cells assessed as cell growth at 10 uM; format: functional; details: read-out: Activity; method in brief: as §1
[38] = test system: MOLT-4; assay: Antiproliferative activity against human MOLT4 cells assessed as cell growth at 10 uM; format: functional; details: read-out: Activity; method in brief: as §1
[39] = test system: CAKI-1; assay: Antiproliferative activity against human Caki1 cells assessed as cell growth at 10 uM; format: functional; details: read-out: Activity; method in brief: as §1
[40] = test system: NCI-H226; assay: Antiproliferative activity against human NCI-H226 cells assessed as cell growth at 10 uM; format: functional; details: read-out: Activity; method in brief: as §1
[41] = test system: OVCAR-3; assay: Antiproliferative activity against human OVCAR-3 cells assessed as cell growth at 10 uM; format: functional; details: read-out: Activity; method in brief: as §1
[42] = test system: SK-MEL-2; assay: Antiproliferative activity against human SK-MEL-2 cells assessed as cell growth at 10 uM; format: functional; details: read-out: Activity; method in brief: as §1
[43] = test system: HT-29; assay: Antiproliferative activity against human HT-29 cells assessed as cell growth at 10 uM; format: functional; details: read-out: Activity; method in brief: as §1
[44] = target: Telomerase reverse transcriptase (Homo sapiens) (UniProt O14746); assay: Inhibition of TERT in human H1299 cells assessed as residual transcriptional activity at 10 uM after 24 hrs by SEAP reporter gene assay; values are per cent of control
[45] = test system: OVCAR-4; assay: Antiproliferative activity against human OVCAR4 cells assessed as cell growth at 10 uM; format: functional; details: read-out: Activity; method in brief: as §1
[46] = test system: NCI-H522; assay: Antiproliferative activity against human NCI-H522 cells assessed as cell growth at 10 uM; format: functional; details: read-out: Activity; method in brief: as §1

SMILES: O=C1c2ccccc2C(=O)c2c1ccc1nsnc21
- growth at 10 µM [1]: -87.9%
- growth at 10 µM [2]: 79%
- growth at 10 µM [3]: 130%
- growth at 10 µM [4]: -20.1%
- growth at 10 µM [5]: -89.3%
- growth at 10 µM [6]: -45.5%
- viability at 10 µM [7]: 16%
- growth at 10 µM [8]: -26%
- growth at 10 µM [9]: -50%
- growth at 10 µM [10]: -100%
- growth at 10 µM [11]: 15.5%
- growth at 10 µM [12]: -30.8%
- growth at 10 µM [13]: -47.1%
- growth at 10 µM [14]: 74.5%
- residual activity [15]: 89%
- growth at 10 µM [16]: 7.3%
- viability at 1 µM [17]: 40%
- growth at 10 µM [18]: 101%
- growth at 10 µM [19]: 8.52%
- growth at 10 µM [20]: -83.1%
- growth at 10 µM [21]: 103%
- growth at 10 µM [22]: -73.3%
- growth at 10 µM [23]: -82.3%
- growth at 10 µM [24]: 79%
- growth at 10 µM [25]: -7.4%
- growth at 10 µM [26]: 16.3%
- growth at 10 µM [27]: 126%
- growth at 10 µM [28]: -71.5%
- growth at 10 µM [29]: 112%
- growth at 10 µM [30]: 49.6%
- growth at 10 µM [31]: 16.1%
- growth at 10 µM [32]: -2.53%
- growth at 10 µM [33]: 1.48%
- growth at 10 µM [34]: -21.8%
- viability at 100 µM [35]: 17%
- growth at 10 µM [36]: 4.96%
- growth at 10 µM [37]: 40.8%
- growth at 10 µM [38]: -40.1%
- growth at 10 µM [39]: 1.97%
- growth at 10 µM [40]: 97.8%
- growth at 10 µM [41]: -15.5%
- growth at 10 µM [42]: -73.2%
- growth at 10 µM [43]: 117%
- residual activity [44]: 10%
- growth at 10 µM [45]: -94.4%

SMILES: O=C1c2ccccc2C(=O)c2c1ccc1nccnc21
- growth at 10 µM [1]: 102%
- growth at 10 µM [2]: 105%
- growth at 10 µM [3]: 98.8%
- growth at 10 µM [4]: 107%
- growth at 10 µM [5]: 63.5%
- growth at 10 µM [6]: 85.2%
- viability at 10 µM [7]: 13%
- growth at 10 µM [8]: 28.4%
- growth at 10 µM [9]: 53.3%
- growth at 10 µM [11]: 97.5%
- growth at 10 µM [13]: 40.7%
- growth at 10 µM [14]: 59.8%
- residual activity [15]: 105%
- growth at 10 µM [46]: 24.1%
- growth at 10 µM [16]: 39.2%
- viability at 1 µM [17]: 98%
- growth at 10 µM [18]: 78.2%
- growth at 10 µM [19]: 66.6%
- growth at 10 µM [20]: 91.1%
- growth at 10 µM [21]: 82.6%
- growth at 10 µM [22]: 64.7%
- growth at 10 µM [23]: 90.5%
- growth at 10 µM [24]: 87.3%
- growth at 10 µM [25]: 76.8%
- growth at 10 µM [26]: 68%
- growth at 10 µM [27]: 80.8%
- growth at 10 µM [28]: 181%
- growth at 10 µM [29]: 71.6%
- growth at 10 µM [30]: 37.2%
- growth at 10 µM [31]: 65.1%
- growth at 10 µM [32]: 68%
- growth at 10 µM [33]: 52.1%
- growth at 10 µM [34]: 102%
- viability at 100 µM [35]: 6%
- growth at 10 µM [36]: 82.9%
- growth at 10 µM [37]: 93.3%
- growth at 10 µM [38]: 22.9%
- growth at 10 µM [39]: 87.9%
- growth at 10 µM [40]: 86.7%
- growth at 10 µM [41]: 71.7%
- growth at 10 µM [42]: 6.66%
- growth at 10 µM [43]: 81.9%
- residual activity [44]: 26%
- growth at 10 µM [45]: 94.2%
